Assay [1] concerns HeLa. The experiment in a line: In vitro anticellular activity expressed as inhibitory concentration for the growth of HeLa S3 cells for a period of 72 hour. As to conditions: Homo sapiens. The assay is classed as functional, cell-based. A digest of the protocol:
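HeLa S3 cells, 2 × 10^4 per well, precultured 24 h at 37 °C in 5% CO2, then exposed continuously to compound for 72 h. Cells detached with PBS(–) containing 0.05% trypsin and 0.02% EDTA and counted electronically. IC50 is the concentration giving 50% inhibition of cell growth.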

Assay [2] concerns HeLa. The experiment in a line: In vitro anticellular activity expressed as inhibitory concentration for the growth of human uterine cervix carcinoma HeLa S3 cells for a period of 1 hour. The assay is classed as functional, cell-based. The essentials:
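HeLa S3 cells seeded at 2 × 10^4/well and precultured 24 h at 37 °C, 5% CO2. Pulse exposure: compound for 1 h, washed with Ca/Mg-free PBS, then grown 71 h in fresh medium. Cells detached with 0.05% trypsin/0.02% EDTA in PBS and counted electronically. IC50 is the concentration giving 50% growth inhibition.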

Assay [3] has as its system Mus musculus. The assay is described as follows: Treated/Control value was measured in mice(implanted subcutaneously with sarcoma 180 cells) at the dose of 4 mg/kg. In kind it is functional. A digest of the protocol: (§1)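 Adult male ddY mice, five per group, implanted sc at the axillary region with passaged sarcoma 180 cells. Drug given iv starting 1 day after inoculation. Tumor length and width measured; volume = length × width²/2. T/C is mean tumor volume of treated over control. Effective if T/C ≤42% with Mann–Whitney U p < 0.05.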

For assay [4], the system named is Mus musculus. The assay is described as follows: Treated/Control value was measured in mice(implanted subcutaneously with sarcoma 180 cells) at the dose of 8 mg/kg. The assay is classed as functional. The essentials: as §1
Assay [5] concerns Mus musculus. The assay is described as follows: Treated/Control value was measured in mice(implanted subcutaneously with sarcoma 180 cells) at the dose of 0.13 mg/kg. The assay is classed as functional. The essentials: as §1
Assay [6] relates to Mus musculus. The experiment in a line: Treated/Control value was measured in mice(implanted subcutaneously with sarcoma 180 cells) at the dose of 2 mg/kg. The assay is classed as functional. The essentials:
as §1

In ChEMBL document CHEMBL1130435, “Synthesis and antitumor activity of duocarmycin derivatives: A-ring pyrrole compounds bearing cinnamoyl groups” (J Med Chem, 1997) one finds IC50 and T/C data, which are given here for 28 compounds.

As usually defined, the IC50 is the concentration needed to halve the response being measured. A low value points to higher potency.

For `COC(=O)c1c(C)[nH]c2c1[C@@]13C[C@@H]1CN(C(=O)/C=C/c1ccc(OC)cc1)C3=CC2=O`, the IC50 came to 0.94 nM with HeLa [1] and 7 nM with HeLa [2].

As to `CCCOc1ccc(/C=C/C(=O)N2C[C@H]3C[C@@]34C2=CC(=O)c2[nH]c(C)c(C(=O)OC)c24)cc1`, the 50% inhibitory concentration (IC50) was found to be 8.3 nM with HeLa [1] and 51 nM in the assay with HeLa [2].

With `COC(=O)c1c(C)[nH]c2c1[C@@]13C[C@@H]1CN(C(=O)/C=C/c1ccc(OC)c(N)c1)C3=CC2=O`, the IC50 with HeLa [1] is 0.53 nM; in the assay on HeLa [2], 2.1 nM.

Take `COC(=O)c1c(C)[nH]c2c1[C@@]13C[C@@H]1CN(C(=O)/C=C/c1ccc(N(C)C)cc1)C3=CC2=O`: the IC50 in the assay with HeLa [1] was 1.6 nM; with HeLa [2] it was 12 nM.

With `CCCCCOc1ccc(/C=C/C(=O)N2C[C@H]3C[C@@]34C2=CC(=O)c2[nH]c(C)c(C(=O)OC)c24)cc1`, the values for the IC50 with HeLa [1] and in the assay on HeLa [2] were 50 nM and greater than 100 nM, respectively.

Turning to `COC(=O)c1c(C)[nH]c2c1[C@@]13C[C@@H]1CN(C(=O)/C=C/c1ccc(C)cc1)C3=CC2=O`, the IC50 in the assay on HeLa [1] came out at 2.3 nM; in the assay on HeLa [2] it was 33 nM.

On to `COC(=O)c1c(C)[nH]c2c1C1C(=CC2OC(=O)N(C)C)N(C(=O)/C=C/c2ccc(OC)c(OCC(=O)O)c2)C[C@H]1CBr` (some centres undefined), for which the IC50 in the assay on HeLa [1] is greater than 1000 nM; in the assay with HeLa [2] it was 10000 nM. Besides, the T/C in the assay on Mus musculus [3] is 0.72.

`COC(=O)c1c(C)[nH]c2c1[C@@]13C[C@@H]1CN(C(=O)/C=C/c1ccc(OC)c(OCCCN(C)C)c1)C3=CC2=O`: the IC50 in the assay on HeLa [1] was determined as 1.6 nM; in the assay with HeLa [2] it was 3 nM.

For the compound `CCN(CC)c1cc(/C=C/C(=O)N2C[C@H]3C[C@@]34C2=CC(=O)c2[nH]c(C)c(C(=O)OC)c24)ccc1OC`, the 50% inhibitory concentration (IC50) in the assay with HeLa [1] worked out at 2.3 nM; in the assay with HeLa [2], 9.5 nM.

In the case of `CCc1ccc(/C=C/C(=O)N2C[C@H]3C[C@@]34C2=CC(=O)c2[nH]c(C)c(C(=O)OC)c24)cc1`, the results for the half-maximal inhibitory concentration (IC50) in the assay with HeLa [1] and in the assay on HeLa [2] were 3.8 nM and 51 nM, respectively.

For `COC(=O)c1c(C)[nH]c2c1[C@@]13C[C@@H]1CN(C(=O)/C=C/c1ccc(OC)c(OCCCN)c1)C3=CC2=O`, the IC50 in the assay on HeLa [1] came out at 1.4 nM; with HeLa [2], 5.9 nM.

Consider `COC(=O)c1c(C)[nH]c2c1[C@@]13C[C@@H]1CN(C(=O)/C=C/c1ccc(OCc4ccc(OC)cc4)cc1)C3=CC2=O`, for which the IC50 with HeLa [1] was 0.81 nM; in the assay on HeLa [2], 13 nM.

On to `C=CCOc1ccc(/C=C/C(=O)N2C[C@H]3C[C@@]34C2=CC(=O)c2[nH]c(C)c(C(=O)OC)c24)cc1`, for which the IC50 in the assay on HeLa [1] is 7.5 nM; with HeLa [2], 39 nM.

Regarding `COC(=O)c1c(C)[nH]c2c1[C@@]13C[C@@H]1CN(C(=O)/C=C/c1ccc(NC(=O)OC(C)(C)C)cc1)C3=CC2=O`, the IC50 is 0.56 nM in the assay with HeLa [1] and 4 nM in the assay with HeLa [2].

Regarding `COC(=O)c1c(C)[nH]c2c1[C@@]13C[C@@H]1CN(C(=O)/C=C/c1ccc(OC)c(OCCCN=[N+]=[N-])c1)C3=CC2=O`, the IC50 in the assay with HeLa [1] amounted to 0.74 nM; in the assay with HeLa [2], 2 nM.

For `COC(=O)c1c(C)[nH]c2c1[C@@]13C[C@@H]1CN(C(=O)c1cc4cc(OC)c(OC)c(OC)c4[nH]1)C3=CC2=O`, the IC50 amounted to 0.16 nM with HeLa [1] and 0.5 nM in the assay with HeLa [2].

Take `COC(=O)c1c(C)[nH]c2c1[C@@]13C[C@@H]1CN(C(=O)/C=C/c1ccc(N)cc1)C3=CC2=O`: the IC50 stood at 2.6 nM in the assay with HeLa [1] and 32 nM in the assay with HeLa [2].

For `COC(=O)c1c(C)[nH]c2c1[C@@]13C[C@@H]1CN(C(=O)/C=C/c1ccc(O)cc1)C3=CC2=O`, the IC50 is 3.5 nM in the assay with HeLa [1] and 19 nM in the assay with HeLa [2].

On to `COC(=O)c1c(C)[nH]c2c1[C@@]13C[C@@H]1CN(C(=O)/C=C/c1ccc(OC)c(OCC(=O)OC(C)(C)C)c1)C3=CC2=O`, for which the figures for the IC50 with HeLa [1] and in the assay with HeLa [2] were 2.3 nM and 7.4 nM, respectively.

Consider `COC(=O)COc1cc(/C=C/C(=O)N2C[C@H]3C[C@@]34C2=CC(=O)c2[nH]c(C)c(C(=O)OC)c24)ccc1OC`, for which the IC50 in the assay with HeLa [1] worked out at 0.86 nM; with HeLa [2] it was 1.3 nM.

As for `COC(=O)c1c(C)[nH]c2c1[C@@]13C[C@@H]1CN(C(=O)/C=C/c1ccc(OC)c(N(C)C)c1)C3=CC2=O`, the IC50 in the assay on HeLa [1] was 0.92 nM; in the assay on HeLa [2], 2.5 nM.

Take `CCN(CC)c1cc(/C=C/C(=O)N2C[C@@H](CBr)C3C2=CC(OC(=O)N2CCN(C)CC2)c2[nH]c(C)c(C(=O)OC)c23)ccc1OC.Cl` (some centres undefined): the IC50 in the assay on HeLa [1] was found to be 280 nM; with HeLa [2], 2100 nM. The T/C with Mus musculus [4] is listed as 0.2.

As for `COC(=O)c1c(C)[nH]c2c1C1C(=CC2OC(=O)N2CCN(CC(=O)NC(C)C)CC2)N(C(=O)/C=C/c2ccc(OC)cc2)C[C@H]1CBr.Cl` (some centres undefined), the results for the IC50 in the assay with HeLa [1] and in the assay on HeLa [2] were 61 nM and 1200 nM, respectively. The compound also registered a T/C with Mus musculus [4] of 0.12.

In the case of `COC(=O)c1c(C)[nH]c2c1C1C(=CC2OC(=O)N2CCN(C)CC2)N(C(=O)/C=C/c2ccc(OC)c(N)c2)C[C@H]1CBr.Cl` (some centres undefined), the IC50 with HeLa [1] came to 30 nM; in the assay with HeLa [2], 290 nM. Further, the T/C in the assay with Mus musculus [4] came out at 0.39.

For the compound `COC(=O)c1c(C)[nH]c2c1C1C(=CC2OC(=O)N2CCN(C)CC2)N(C(=O)/C=C/c2ccc(OC)c(OCCCN)c2)C[C@H]1CBr.Cl` (some centres undefined), the IC50 in the assay with HeLa [1] turned out to be 30 nM; in the assay on HeLa [2] it was 290 nM. This compound also returned a T/C with Mus musculus [5] of 0.77.

In the case of `COC(=O)c1c(C)[nH]c2c1C1C(=CC2OC(=O)N2CCC(N3CCCCC3)CC2)N(C(=O)/C=C/c2ccc(OC)cc2)C[C@H]1CBr.Cl` (some centres undefined), the IC50 in the assay with HeLa [1] is 224 nM; with HeLa [2], 1000 nM. In addition, in the assay on Mus musculus [3], the T/C amounted to 0.17.

As to `COC(=O)c1c(C)[nH]c2c1C1C(=CC2OC(=O)N2CCN(C)CC2)N(C(=O)/C=C/c2ccc(OC)c(N(C)C)c2)C[C@H]1CBr.Cl` (some centres undefined), the concentration for half-maximal inhibition (IC50) in the assay on HeLa [1] turned out to be 52 nM; in the assay with HeLa [2], 430 nM. For the same compound, the T/C with Mus musculus [6] worked out at 0.13.

On to `COC(=O)c1c(C)[nH]c2c1C1C(=CC2OC(=O)N2CCN(C)CC2)N(C(=O)/C=C/c2ccc(OC)cc2)C[C@H]1CBr.Cl` (some centres undefined), for which the IC50 with HeLa [1] was 37 nM; in the assay with HeLa [2], 1800 nM. The T/C in the assay on Mus musculus [3] stood at 0.2.
